# Reference: ChEMBL document CHEMBL4196064, “Identification of Pyrazolo[3,4-e][1,4]thiazepin based CYP51 inhibitors as potential Chagas disease therapeutic alternative: In vitro and in vivo evaluation, binding mode prediction and SAR exploration” (Eur J Med Chem, 2018)
# Activity calls are given as the source filed them. The calls are words filed in the database; no cut-off is given here.
# Tests used:
# Trypanosoma cruzi [1] = test: Antitrypanosomal activity against Trypanosoma cruzi Tulahuen trypomastigote forms infected in mouse L929 cells assessed as reduction in infection level at 10 to 12 uM after 96 hrs by beta-galactosidase reporter gene assay relative to control; type: functional; set-up: scale not given: the % may be the effect or the level left
# Procedure, shortened: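 L929 cells infected 2 h with tissue culture-derived β-galactosidase-expressing Tulahuen trypomastigotes at 10:1 parasite/host cell ratio, rinsed, and held 48 h at 37℃. Single fixed concentration (10-12 µM) then applied, 96 h. Absorbance read at 570 nm; growth inhibition expressed relative to untreated cells. DMSO not above 0.6 %.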
# Trypanosoma cruzi [2] = test: Antitrypanosomal activity against bloodstream trypomastigote stage of Trypanosoma cruzi Y measured after 24 hrs by light microscopic analysis; type: functional, organism-based
# Procedure, shortened: (§1)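 Y strain bloodstream trypomastigotes from heart puncture of infected mice, at 5x10⁶/mL in RPMI 1640 with 5% FBS. Incubated at 37℃ with 0–50 µM for 2 or 24 h. […] Mean ± SD.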
# [3] = Selectivity index, ratio of LC50 for mouse L929 cells by light microscopic analysis to EC50 for Trypanosoma cruzi Tulahuen trypomastigote forms; type: toxicity; conditions: read-out: Selectivity Index
# Trypanosoma cruzi [4] = test: Antitrypanosomal activity against bloodstream trypomastigote stage of Trypanosoma cruzi Y measured after 2 hrs by light microscopic analysis; type: functional, organism-based; procedure, shortened: as §1
# [5] = Cytotoxicity against Swiss Webster mouse cardiac cells assessed as reduction in cell viability after 24 hrs by light microscopic analysis; type: cell-based, Cardiac Muscle Cell; conditions: read-out: LC50
# Procedure, shortened: (§2)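 Primary cardiac cells from Swiss Webster mouse embryos, cultured at 37°C in DMEM with 5% FBS, CaCl2, glutamine and chick embryo extract. Uninfected cultures were exposed to increasing concentrations for 24 h. Viability was read with PrestoBlue (5 h incubation, absorbance at 570 nm) and checked by light microscopy for morphology.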
# Trypanosoma cruzi [6] = test: Antitrypanosomal activity against Trypanosoma cruzi Tulahuen trypomastigote forms infected in mouse L929 cells assessed as reduction in parasite load after 96 hrs by beta-galactosidase reporter gene assay; type: functional, organism-based; conditions: L929, 96 h
# Procedure, shortened: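 L929 cells infected 2 h with tissue culture-derived Tulahuen β-galactosidase trypomastigotes (10:1 parasite/host cell), rinsed with saline, and left 48 h at 37℃. Increasing non-toxic concentrations applied for 96 h. Absorbance read at 570 nm, % growth inhibition versus untreated cells, EC50 derived; mean ± SD. DMSO not above 0.6 %.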
# [7] = Cytotoxicity against Swiss Webster mouse cardiac cells assessed as reduction in cell viability after 24 hrs by prestoblue assay; type: cell-based, Cardiac Muscle Cell; conditions: read-out: LC50; procedure, shortened: as §2
# [8] = Cytotoxicity against mouse L929 cells assessed as reduction in cell viability after 96 hrs by light microscopic analysis; type: cell-based; conditions: read-out: LC50
# Procedure, shortened: (§3)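 L929 fibroblasts (4x10^3 cells/well) in RPMI 1640 with 10% FBS, incubated at 37°C with increasing concentrations for 96 h. Viability was read with AlamarBlue (6 h incubation, absorbance at 600 nm) and confirmed by light microscopy.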
# [9] = Cytotoxicity against mouse L929 cells assessed as reduction in cell viability after 96 hrs by Alamarblue assay; type: cell-based; conditions: read-out: LC50; procedure, shortened: as §3
# [10] = Selectivity index, ratio of LC50 for Swiss Webster mouse cardiac cells by prestoblue assay to EC50 for bloodstream trypomastigote stage of Trypanosoma cruzi Y measured after 24 hrs; type: toxicity; conditions: read-out: Selectivity Index
# Procedure, shortened: (§4)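 The ratio is cardiac-cell LC50 (24 h) over the 24 h EC50 against Y-strain bloodstream trypomastigotes. Trypomastigotes (5x10^6/mL) were exposed to 0-50 µM at 37°C in RPMI with 5% FBS. Surviving parasites were counted in a Neubauer chamber, and the EC50 is the concentration halving the parasite number.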
# [11] = Selectivity index, ratio of LC50 for mouse L929 cells by Alamarblue assay to EC50 for Trypanosoma cruzi Tulahuen trypomastigote forms; type: toxicity; conditions: read-out: Selectivity Index
# [12] = Selectivity index, ratio of LC50 for Swiss Webster mouse cardiac cells by light microscopic analysis to EC50 for bloodstream trypomastigote stage of Trypanosoma cruzi Y measured after 24 hrs; type: toxicity; conditions: read-out: Selectivity Index; procedure, shortened: as §4
# Trypanosoma cruzi [13] = test: Trypanocidal activity against Trypanosoma cruzi Sylvio X10/7 intracellular amastigotes forms measured every 24 hrs for 96 hrs by time-kill assay; type: functional
# Trypanosoma cruzi [14] = test: Trypanocidal activity against Trypanosoma cruzi Sylvio X10/7 intracellular amastigotes forms assessed as inhibition of maximum parasite growth measured every 24 hrs for 96 hrs by time-kill assay relative to control; type: functional
# Trypanosoma cruzi [15] = test: Antitrypanosomal activity against bloodstream trypomastigote stage of Trypanosoma cruzi Y infected in Swiss Webster mouse assessed as reduction in parasitemia at 5 mg/kg, ip administered daily on day 5 to 9 post infection relative to control; type: functional
# Procedure, shortened: (§5)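 Male Swiss Webster mice (18–20 g) infected i.p. with 10^4 Y strain bloodstream trypomastigotes. Treatment given days 5–9 post infection: test compound i.p. 5–20 mg/kg/day (0.1 mL, DMSO then 20% Trappsol) or Bz 100 mg/kg/day p.o. (3% Tween 80 in water). Controls infected, vehicle only. Parasitemia counted by Pizzi-Brener in 5 µL tail blood; mortality checked daily to 30 days post treatment.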
# Trypanosoma cruzi [16] = test: Antitrypanosomal activity against bloodstream trypomastigote stage of Trypanosoma cruzi Y infected in Swiss Webster mouse assessed as reduction in parasitemia at 20 mg/kg, ip administered daily on day 5 to 9 post infection relative to control; type: functional; procedure, shortened: as §5
# Trypanosoma cruzi [17] = test: Antitrypanosomal activity against bloodstream trypomastigote stage of Trypanosoma cruzi Y infected in Swiss Webster mouse assessed as increase in mouse survival at 5 to 20 mg/kg, ip administered daily on day 5 to 9 measured daily until 30 days post dose relative to control; type: functional, organism-based; procedure, shortened: as §5
# Trypanosoma cruzi [18] = test: Antitrypanosomal activity against bloodstream trypomastigote stage of Trypanosoma cruzi Y infected in Swiss Webster mouse assessed as reduction in parasitemia at 10 mg/kg, ip administered daily on day 5 to 9 post infection relative to control; type: functional; procedure, shortened: as §5
# [19] = molecular target: Sterol 14-alpha demethylase (Trypanosoma cruzi (strain CL Brener)) (UniProt Q7Z1V1); test: Inhibition of recombinant Trypanosoma cruzi Tulahuen CYP51 expressed in Escherichia coli JM109 cell membranes assessed as residual activity at 0.17 uM by fluorescence based analysis (reference value: 100%)
# Chain of Sterol 14-alpha demethylase (Trypanosoma cruzi (strain CL Brener)) (Q7Z1V1 whole entry, looked up): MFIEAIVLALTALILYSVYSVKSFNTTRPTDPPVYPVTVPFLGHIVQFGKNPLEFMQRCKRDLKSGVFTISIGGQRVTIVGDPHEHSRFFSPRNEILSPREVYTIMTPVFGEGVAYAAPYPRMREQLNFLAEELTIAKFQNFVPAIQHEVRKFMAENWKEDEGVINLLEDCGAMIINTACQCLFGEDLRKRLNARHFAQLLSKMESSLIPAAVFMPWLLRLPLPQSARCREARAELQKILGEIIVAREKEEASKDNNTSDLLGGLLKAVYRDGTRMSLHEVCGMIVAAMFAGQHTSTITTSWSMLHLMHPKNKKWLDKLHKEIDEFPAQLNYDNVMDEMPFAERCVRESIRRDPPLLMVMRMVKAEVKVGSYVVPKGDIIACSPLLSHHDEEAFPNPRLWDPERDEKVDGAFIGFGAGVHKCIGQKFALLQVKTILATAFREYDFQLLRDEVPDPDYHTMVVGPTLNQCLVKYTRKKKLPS
# Procedure, shortened: (§6)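 Fluorescence-based functional assay using recombinant T. cruzi (Tulahuen) CYP51. […] Residual activity was measured across a concentration series and fitted to a curve to give the IC50.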
# [20] = molecular target: Sterol 14-alpha demethylase (Trypanosoma cruzi (strain CL Brener)) (UniProt Q7Z1V1); test: Inhibition of recombinant Trypanosoma cruzi Tulahuen CYP51 expressed in Escherichia coli JM109 cell membranes assessed as residual activity at 0.005 uM by fluorescence based analysis (reference value: 100%); procedure, shortened: as §6
# [21] = molecular target: Sterol 14-alpha demethylase (Trypanosoma cruzi (strain CL Brener)) (UniProt Q7Z1V1); test: Inhibition of recombinant Trypanosoma cruzi Tulahuen CYP51 expressed in Escherichia coli JM109 cell membranes assessed as residual activity at 0.0165 uM by fluorescence based analysis (reference value: 100%); procedure, shortened: as §6
# [22] = molecular target: Sterol 14-alpha demethylase (Trypanosoma cruzi (strain CL Brener)) (UniProt Q7Z1V1); test: Inhibition of recombinant Trypanosoma cruzi Tulahuen CYP51 expressed in Escherichia coli JM109 cell membranes assessed as residual activity at 0.00165 uM by fluorescence based analysis (reference value: 100%); procedure, shortened: as §6
# [23] = molecular target: Sterol 14-alpha demethylase (Trypanosoma cruzi (strain CL Brener)) (UniProt Q7Z1V1); test: Inhibition of recombinant Trypanosoma cruzi Tulahuen CYP51 expressed in Escherichia coli JM109 cell membranes assessed as residual activity at 0.05 uM by fluorescence based analysis (reference value: 100%); procedure, shortened: as §6
# [24] = molecular target: Sterol 14-alpha demethylase (Trypanosoma cruzi (strain CL Brener)) (UniProt Q7Z1V1); test: Inhibition of recombinant Trypanosoma cruzi Tulahuen CYP51 expressed in Escherichia coli JM109 cell membranes assessed as residual activity at 0.0005 uM by fluorescence based analysis (reference value: 100%); procedure, shortened: as §6
# [25] = molecular target: Sterol 14-alpha demethylase (Trypanosoma cruzi (strain CL Brener)) (UniProt Q7Z1V1); test: Inhibition of recombinant Trypanosoma cruzi Tulahuen CYP51 expressed in Escherichia coli JM109 cell membranes assessed as residual activity at 0.5 uM by fluorescence based analysis (reference value: 100%); procedure, shortened: as §6
structure (smiles),measurement,setting,value
COc1cc([C@H]2S[C@@H](C)C(=O)Nc3[nH]nc(C)c32)ccc1OCc1ccccc1C,Activity,Trypanosoma cruzi [1],16.43%
COc1cc([C@H]2S[C@@H](C)C(=O)Nc3[nH]nc(C)c32)ccc1OCc1cccc(C)c1,Activity,Trypanosoma cruzi [1],25.05%
Cc1ccc(COc2ccc([C@H]3S[C@@H](C)C(=O)Nc4[nH]nc(C)c43)cc2)cc1,Activity,Trypanosoma cruzi [1],0%
Cc1n[nH]c2c1[C@@H](c1ccc(OCc3ccc(F)cc3)cc1)S[C@@H](C)C(=O)N2,Activity,Trypanosoma cruzi [1],32.42%
Cc1ccccc1COc1ccc([C@H]2S[C@@H](C)C(=O)Nc3[nH]nc(C)c32)cc1,EC50,Trypanosoma cruzi [2],38.6 µM
same,selectivity ratio,[3],50.4
same,EC50,Trypanosoma cruzi [4],> 50 µM
same,CC50 at 24 h,[5],> 200 µM
same,EC50,Trypanosoma cruzi [6],2.2 µM
same,CC50 at 24 h,[7],> 200 µM
same,CC50 at 96 h,[8],111 µM
same,CC50 at 96 h,[9],111 µM
same,selectivity ratio at 24 h,[10],> 5.2
same,selectivity ratio,[11],50.4
same,Activity,Trypanosoma cruzi [1],69.14%
same,selectivity ratio at 24 h,[12],> 5.2
COc1cc([C@H]2S[C@@H](C)C(=O)Nc3[nH]nc(C)c32)ccc1OCc1ccccc1Cl,Activity,Trypanosoma cruzi [1],27.88%
Cc1n[nH]c2c1[C@@H](c1ccc(OC(C)C)cc1)S[C@@H](C)C(=O)N2,Activity,Trypanosoma cruzi [1],0%
COc1cc([C@H]2S[C@@H](C)C(=O)Nc3[nH]nc(C)c32)ccc1OCc1ccc(Cl)cc1,EC50,Trypanosoma cruzi [2],39.4 µM
same,selectivity ratio,[3],4.7
same,EC50,Trypanosoma cruzi [4],> 50 µM
same,EC50,Trypanosoma cruzi [6],10.8 µM
same,CC50 at 96 h,[8],50.6 µM
same,CC50 at 96 h,[9],50.6 µM
same,selectivity ratio,[11],4.7
same,Activity,Trypanosoma cruzi [1],53.94%
CC1CS(=O)(=O)CCN1/N=C/c1ccc([N+](=O)[O-])o1 (stereo unspecified) [NIFURTIMOX],MIC,Trypanosoma cruzi [13],5 µM
same,Imax,Trypanosoma cruzi [14],103%
C=CCOc1ccc([C@H]2S[C@@H](C)C(=O)Nc3[nH]nc(C)c32)cc1,Activity,Trypanosoma cruzi [1],0%
COc1cc([C@H]2S[C@@H](C)C(=O)Nc3[nH]nc(C)c32)ccc1OCc1cccc(Cl)c1,Activity,Trypanosoma cruzi [1],39.94%
COc1cc([C@H]2S[C@@H](C)C(=O)Nc3[nH]nc(C)c32)ccc1OCc1ccccc1,Activity,Trypanosoma cruzi [1],12.02%
Cc1n[nH]c2c1[C@@H](c1ccc(OCc3cccc(F)c3)cc1)S[C@@H](C)C(=O)N2,EC50,Trypanosoma cruzi [2],47 µM
same,selectivity ratio,[3],19.4
same,EC50,Trypanosoma cruzi [4],> 50 µM
same,CC50 at 24 h,[5],94 µM
same,EC50,Trypanosoma cruzi [6],5.32 µM
same,CC50 at 24 h,[7],94 µM
same,CC50 at 96 h,[8],103 µM
same,CC50 at 96 h,[9],103 µM
same,selectivity ratio at 24 h,[10],3.71
same,selectivity ratio,[11],19.4
same,Activity,Trypanosoma cruzi [1],70.68%
same,selectivity ratio at 24 h,[12],3.71
COc1cc([C@H]2S[C@@H](C)C(=O)Nc3[nH]nc(C)c32)ccc1OCc1ccc(C)cc1,Activity,Trypanosoma cruzi [1],1.98%
Cc1cccc(COc2ccc([C@H]3S[C@@H](C)C(=O)Nc4[nH]nc(C)c43)cc2)c1,Activity,Trypanosoma cruzi [15],inactive
same,EC50,Trypanosoma cruzi [2],20.6 µM
same,selectivity ratio,[3],36.6
same,EC50,Trypanosoma cruzi [4],> 50 µM
same,CC50 at 24 h,[5],66 µM
same,EC50,Trypanosoma cruzi [6],2.7 µM
same,CC50 at 24 h,[7],66 µM
same,Activity,Trypanosoma cruzi [16],inactive
same,CC50 at 96 h,[8],98.9 µM
same,CC50 at 96 h,[9],98.9 µM
same,selectivity ratio at 24 h,[10],3.2
same,selectivity ratio,[11],36.6
same,Activity,Trypanosoma cruzi [17],inactive
same,Activity,Trypanosoma cruzi [18],inactive
same,Activity,Trypanosoma cruzi [1],89.25%
same,selectivity ratio at 24 h,[12],3.2
CCCOc1ccc([C@H]2S[C@@H](C)C(=O)Nc3[nH]nc(C)c32)cc1,Activity,Trypanosoma cruzi [1],0%
Cc1n[nH]c2c1[C@@H](c1ccc(OCc3ccc(Cl)cc3)cc1)S[C@@H](C)C(=O)N2,Activity,Trypanosoma cruzi [1],14.88%
CC[C@@H]([C@H](C)O)n1ncn(-c2ccc(N3CCN(c4ccc(OC[C@@H]5CO[C@@](Cn6cncn6)(c6ccc(F)cc6F)C5)cc4)CC3)cc2)c1=O,Activity,[19],0%
same,Activity,[20],92.8%
same,Activity,[21],71.9%
same,Activity,[22],98.4%
same,Activity,[23],32%
same,Activity,[24],100%
same,Activity,[25],0%
Cc1n[nH]c2c1[C@@H](c1ccc(OCc3ccccc3F)cc1)S[C@@H](C)C(=O)N2,EC50,Trypanosoma cruzi [2],> 50 µM
same,selectivity ratio,[3],> 38
same,EC50,Trypanosoma cruzi [4],> 50 µM
same,CC50 at 24 h,[5],> 200 µM
same,EC50,Trypanosoma cruzi [6],5.3 µM
same,CC50 at 24 h,[7],> 200 µM
same,CC50 at 96 h,[8],> 200 µM
same,CC50 at 96 h,[9],> 200 µM
same,selectivity ratio at 24 h,[10],> 4
same,selectivity ratio,[11],> 38
same,Activity,Trypanosoma cruzi [1],63.64%
same,selectivity ratio at 24 h,[12],> 4
